One experiment relates to A549. The experiment can be described thus: Cytotoxicity against human A549 cells. The experiment is classed as functional, cell-based. In short, it runs like this: (§1)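 Human A549 (lung adenocarcinoma) and HT-29 (colon adenocarcinoma) cells were obtained from ATCC. In vitro cytotoxicity was measured on the cultured cells.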
For another experiment, the system named is HT-29. Briefly: Cytotoxicity against human HT29 cells. The experiment is classed as functional, cell-based. In short, it runs like this:
as §1

A further experiment relates to P388. Briefly: Cytotoxicity against mouse P388 cells. The class given is functional. The following applies: read-out: ED50 (the source's name).

Values after ≈ are worked out from the molar mass of the structure shown.

With `C=C1CC[C@@H]2O[C@@]2(C)CC[C@H]2[C@H]1C(=O)O[C@@]2(/C=C/C1OC1(C)C)CO` (stereo partly drawn), the Activity entry with A549 and in the experiment with HT-29 was “Not toxic” throughout.

In the case of `C=C1CC[C@@H]2O[C@@]2(C)CC[C@H]2[C@H]1C(=O)O[C@@]2(/C=C/C1OC1(C)C)COC(C)=O` (stereo partly drawn), the Activity entry in the experiment on A549 and in the experiment with HT-29 was “Not toxic” in each case.

Regarding `C=C1C[C@@H](O)/C=C(\C)CC[C@@H]2/C(=C\C=C\C(C)(C)O)[C@@H](OC)O[C@H](OC)[C@@H]12`, the Activity result in the experiment with A549 and in the experiment with HT-29 was “Not toxic” throughout.

For `CC(C)(O)/C=C/C=C(/C=O)[C@H]1CC[C@@]2(C)C[C@](O)(CC[C@H]2O)[C@@H]1C=O`, the Activity entry in the experiment with A549 and with HT-29 was “Not toxic” throughout.

For the compound `CC(C)(O)/C=C/C=C1/COC(=O)[C@H]2C3=CC[C@@H](O)[C@@](C)(CC[C@H]12)C3`, the Activity result in the experiment on A549 and in the experiment on HT-29 was “Not toxic” each time.

Take `C=C(C)C(O)C/C=C(/COC(C)=O)[C@H]1CC[C@@]2(C)C[C@](O)(CC[C@H]2O)[C@@H]1C(=O)OC` (stereo partly drawn) [UMBELLACIN B]: the Activity entry with A549 and with HT-29 was “Not toxic” in each case. Besides, in the experiment on P388, the EC50 stood at 1.6 µg/mL (≈ 3.77 µM).

As to `COC(=O)[C@@H]1[C@@H](/C(=C\CC(O)C(C)(C)O)COC(C)=O)CC[C@]2(C)[C@@H]3CC[C@]12CO3` (stereo partly drawn) [UMBELLACIN D], the Activity result in the experiment on A549 and in the experiment on HT-29 was “Not toxic” in each case. The EC50 with P388 is 4.2 µg/mL (≈ 9.89 µM).

For the compound `COC(=O)[C@H]1C2=CC[C@@H](O)[C@@](C)(CC[C@@H]1/C(=C\CC(O)C(C)(C)O)COC(C)=O)C2` (stereo partly drawn) [UMBELLACIN E], the Activity result in the experiment with A549 and with HT-29 was “Not toxic” in each case. Also, in the experiment with P388, the EC50 amounted to 3.8 µg/mL (≈ 8.95 µM).

Regarding `C=C1CC/C=C(\C)CC[C@H](/C(=C\CC(O)C(C)(C)O)COC(C)=O)[C@H]1C(=O)OC` (stereo partly drawn) [UMBELLACIN F], the Activity entry in the experiment on A549 and in the experiment on HT-29 was “Not toxic” in each case. Further, in the experiment on P388, the EC50 came to 3.7 µg/mL (≈ 9.06 µM).

With `C=C1CC[C@@H]2O[C@@]2(C)CC[C@H](/C(=C\CC(O)C(C)(C)O)COC(C)=O)[C@H]1C(=O)OC` (stereo partly drawn) [UMBELLACIN H], the Activity entry in the experiment on A549 and with HT-29 was “Not toxic” in each case. For the same compound, the EC50 in the experiment with P388 came out at 3.4 µg/mL (≈ 8.01 µM).

Take `COC(=O)[C@@H]1[C@@H](/C(=C\CC(O)C(C)(C)O)COC(C)=O)CC[C@@]2(C)C[C@]1(O)CC[C@H]2O` (stereo partly drawn) [UMBELLACIN I]: the Activity result in the experiment with A549 and in the experiment with HT-29 was “Not toxic” each time. Moreover, the EC50 in the experiment with P388 came to 3.6 µg/mL (≈ 8.13 µM).
